Columns and labels:
Talaromyces funiculosus [1] = test: Antifungal activity against Penicillium funiculosum ATCC 36839 after 72 hrs by serial dilution method; assay type: functional; conditions: ATCC 36839, 72 h
Procedure, shortened: (§1)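 Modified microdilution MIC. Spores were washed from malt agar cultures with sterile 0.85% saline containing 0.1% Tween 80 and adjusted to about 1.0 × 10^5 per 100 µl well in malt broth. Compounds were dissolved in DMSO (1 mg/ml). Plates incubated 72 h at 28 °C. MIC is the lowest concentration with no visible growth under a binocular microscope. Bifonazole and ketoconazole were the references.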

Aspergillus flavus [2] = test: Antifungal activity against Aspergillus flavus ATCC 9643 treated for 72 hrs followed by sub-cultivated for 5 days by serial dilution method; assay type: functional
Procedure, shortened: (§2)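 MFC obtained after the 72 h, 28 °C malt-broth microdilution (spore inoculum about 1.0 × 10^5 per well, compounds from 1 mg/ml DMSO). 2 µl was serially subcultured into 100 µl broth per well and incubated a further 5 days at 28 °C. MFC is the lowest concentration with no visible growth, taken as 99.5% killing of the original inoculum.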

Pseudomonas aeruginosa [3] = test: Antibacterial activity against Pseudomonas aeruginosa ATCC 27853 treated for 24 hrs followed by sub-cultivated for 72 hrs by micro dilution method; assay type: functional
Procedure, shortened: (§3)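 2 µl from each well was serially subcultured into 100 µl fresh broth per well and incubated a further 72 h. MBC is the lowest concentration with no visible growth, taken as 99.5% killing of the original inoculum. Streptomycin and ampicillin were the positive controls.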

Penicillium ochrochloron [4] = test: Antifungal activity against Penicillium ochrochloron ATCC 9112 treated for 72 hrs followed by sub-cultivated for 5 days by serial dilution method; assay type: functional; procedure, shortened: as §2
Fulvia fulva [5] = test: Antifungal activity against Fulvia fulva treated for 72 hrs followed by sub-cultivated for 5 days by serial dilution method; assay type: functional; procedure, shortened: as §2
Escherichia coli [6] = test: Antibacterial activity against Escherichia coli ATCC 35210 after 24 hrs by micro dilution method; assay type: functional; conditions: ATCC 35210, 24 h
Procedure, shortened: (§4)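 Microdilution MIC in 96-well plates. Bacterial suspensions adjusted in sterile saline to 1.0 × 10^5 CFU/ml, giving 1.0 × 10^4 cfu per well in LB broth. Compounds tested at up to 1 mg/ml. Plates incubated 24 h. MIC taken as the lowest concentration with no visible growth under a binocular microscope. OD at 655 nm was also read against a blank and the positive control. Streptomycin and ampicillin were the positive controls.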

Enterobacter cloacae [7] = test: Antibacterial activity against Enterobacter cloacae human isolate after 24 hrs by micro dilution method; assay type: functional; procedure, shortened: as §4
Listeria monocytogenes [8] = test: Antibacterial activity against Listeria monocytogenes NCTC 7973 after 24 hrs by micro dilution method; assay type: functional; conditions: NCTC 7973, 24 h; procedure, shortened: as §4
Staphylococcus aureus [9] = test: Antibacterial activity against Staphylococcus aureus ATCC 6538 treated for 24 hrs followed by sub-cultivated for 72 hrs by micro dilution method; assay type: functional; procedure, shortened: as §3
Salmonella typhimurium [10] = test: Antibacterial activity against Salmonella Typhimurium ATCC 13311 treated for 24 hrs followed by sub-cultivated for 72 hrs by micro dilution method; assay type: functional, Salmonella enterica subsp. enterica serovar Typhimurium; conditions: Salmonella enterica; procedure, shortened: as §3
Micrococcus flavus [11] = test: Antibacterial activity against Micrococcus flavus ATCC 10240 treated for 24 hrs followed by sub-cultivated for 72 hrs by micro dilution method; assay type: functional; procedure, shortened: as §3
Pseudomonas aeruginosa [12] = test: Antibacterial activity against Pseudomonas aeruginosa ATCC 27853 after 24 hrs by micro dilution method; assay type: functional; conditions: ATCC 27853, 24 h; procedure, shortened: as §4
Talaromyces funiculosus [13] = test: Antifungal activity against Penicillium funiculosum ATCC 36839 treated for 72 hrs followed by sub-cultivated for 5 days by serial dilution method; assay type: functional; procedure, shortened: as §2
Aspergillus versicolor [14] = test: Antifungal activity against Aspergillus versicolor ATCC 11730 treated for 72 hrs followed by sub-cultivated for 5 days by serial dilution method; assay type: functional; procedure, shortened: as §2
Aspergillus niger [15] = test: Antifungal activity against Aspergillus niger ATCC 6275 treated for 72 hrs followed by sub-cultivated for 5 days by serial dilution method; assay type: functional; procedure, shortened: as §2
Trichoderma viride [16] = test: Antifungal activity against Trichoderma viride IAM 5061 treated for 72 hrs followed by sub-cultivated for 5 days by serial dilution method; assay type: functional; procedure, shortened: as §2
Penicillium ochrochloron [17] = test: Antifungal activity against Penicillium ochrochloron ATCC 9112 after 72 hrs by serial dilution method; assay type: functional; conditions: ATCC 9112, 72 h; procedure, shortened: as §1
Bacillus cereus [18] = test: Antibacterial activity against Bacillus cereus clinical isolate after 24 hrs by micro dilution method; assay type: functional; procedure, shortened: as §4
Bacillus cereus [19] = test: Antibacterial activity against Bacillus cereus clinical isolate treated for 24 hrs followed by sub-cultivated for 72 hrs by micro dilution method; assay type: functional; procedure, shortened: as §3
Aspergillus versicolor [20] = test: Antifungal activity against Aspergillus versicolor ATCC 11730 after 72 hrs by serial dilution method; assay type: functional; conditions: ATCC 11730, 72 h; procedure, shortened: as §1
Fulvia fulva [21] = test: Antifungal activity against Fulvia fulva after 72 hrs by serial dilution method; assay type: functional; procedure, shortened: as §1
Aspergillus fumigatus [22] = test: Antifungal activity against Aspergillus fumigatus human isolate after 72 hrs by serial dilution method; assay type: functional; procedure, shortened: as §1
Staphylococcus aureus [23] = test: Antibacterial activity against Staphylococcus aureus ATCC 6538 after 24 hrs by micro dilution method; assay type: functional; conditions: ATCC 6538, 24 h; procedure, shortened: as §4
Aspergillus fumigatus [24] = test: Antifungal activity against Aspergillus fumigatus human isolate treated for 72 hrs followed by sub-cultivated for 5 days by serial dilution method; assay type: functional; procedure, shortened: as §2
Aspergillus niger [25] = test: Antifungal activity against Aspergillus niger ATCC 6275 after 72 hrs by serial dilution method; assay type: functional; conditions: ATCC 6275, 72 h; procedure, shortened: as §1
Listeria monocytogenes [26] = test: Antibacterial activity against Listeria monocytogenes NCTC 7973 treated for 24 hrs followed by sub-cultivated for 72 hrs by micro dilution method; assay type: functional; procedure, shortened: as §3
Salmonella typhimurium [27] = test: Antibacterial activity against Salmonella Typhimurium ATCC 13311 after 24 hrs by micro dilution method; assay type: functional, Salmonella enterica subsp. enterica serovar Typhimurium; conditions: Salmonella enterica, ATCC 13311, 24 h; procedure, shortened: as §4
Enterobacter cloacae [28] = test: Antibacterial activity against Enterobacter cloacae human isolate treated for 24 hrs followed by sub-cultivated for 72 hrs by micro dilution method; assay type: functional; procedure, shortened: as §3
Escherichia coli [29] = test: Antibacterial activity against Escherichia coli ATCC 35210 treated for 24 hrs followed by sub-cultivated for 72 hrs by micro dilution method; assay type: functional; procedure, shortened: as §3
Trichoderma viride [30] = test: Antifungal activity against Trichoderma viride IAM 5061 after 72 hrs by serial dilution method; assay type: functional; conditions: IAM 5061, 72 h; procedure, shortened: as §1
Aspergillus flavus [31] = test: Antifungal activity against Aspergillus flavus ATCC 9643 after 72 hrs by serial dilution method; assay type: functional; conditions: ATCC 9643, 72 h; procedure, shortened: as §1
Micrococcus flavus [32] = test: Antibacterial activity against Micrococcus flavus ATCC 10240 after 24 hrs by micro dilution method; assay type: functional; conditions: ATCC 10240, 24 h; procedure, shortened: as §4

COc1cc(Cc2n[nH]c(=O)n2C(C)(C)C)c(S(=O)(=O)N(C)C)cc1OC
30 µM: MIC (Trichoderma viride [30])
390 µM: MBC (Pseudomonas aeruginosa [3]) | MIC (Listeria monocytogenes [8]) | MBC (Staphylococcus aureus [9]) | MBC (Micrococcus flavus [11]) | MIC (Pseudomonas aeruginosa [12]) | MIC (Staphylococcus aureus [23]) | MBC (Listeria monocytogenes [26]) | MIC (Micrococcus flavus [32])
780 µM: MBC (Bacillus cereus [19])
380 µM: MFC (Aspergillus flavus [2]) | MFC (Penicillium ochrochloron [4]) | MFC (Aspergillus versicolor [14]) | MFC (Aspergillus niger [15]) | MFC (Aspergillus fumigatus [24])
130 µM: MIC (Talaromyces funiculosus [1]) | MIC (Escherichia coli [6])
250 µM: MFC (Fulvia fulva [5]) | MIC (Enterobacter cloacae [7]) | MBC (Salmonella typhimurium [10]) | MFC (Talaromyces funiculosus [13]) | MFC (Trichoderma viride [16]) | MIC (Penicillium ochrochloron [17]) | MIC (Bacillus cereus [18]) | MIC (Aspergillus versicolor [20]) | MIC (Fulvia fulva [21]) | MIC (Aspergillus fumigatus [22]) | MIC (Aspergillus niger [25]) | MIC (Salmonella typhimurium [27]) | MBC (Enterobacter cloacae [28]) | MBC (Escherichia coli [29]) | MIC (Aspergillus flavus [31])

CNc1nnc(Cc2cc(OC)c(OC)cc2S(=O)(=O)N(C)C)s1
540 µM: MBC (Staphylococcus aureus [9]) | MBC (Micrococcus flavus [11]) | MFC (Aspergillus versicolor [14]) | MBC (Listeria monocytogenes [26])
130 µM: MFC (Trichoderma viride [16])
70 µM: MFC (Fulvia fulva [5]) | MIC (Fulvia fulva [21]) | MIC (Aspergillus niger [25]) | MIC (Trichoderma viride [30])
270 µM: MFC (Aspergillus flavus [2]) | MBC (Pseudomonas aeruginosa [3]) | MFC (Penicillium ochrochloron [4]) | MIC (Escherichia coli [6]) | MIC (Enterobacter cloacae [7]) | MIC (Listeria monocytogenes [8]) | MBC (Salmonella typhimurium [10]) | MIC (Pseudomonas aeruginosa [12]) | MFC (Talaromyces funiculosus [13]) | MIC (Bacillus cereus [18]) | MBC (Bacillus cereus [19]) | MIC (Aspergillus versicolor [20]) | MIC (Staphylococcus aureus [23]) | MFC (Aspergillus fumigatus [24]) | MIC (Salmonella typhimurium [27]) | MBC (Enterobacter cloacae [28]) | MBC (Escherichia coli [29]) | MIC (Micrococcus flavus [32])
140 µM: MIC (Talaromyces funiculosus [1]) | MFC (Aspergillus niger [15]) | MIC (Penicillium ochrochloron [17]) | MIC (Aspergillus fumigatus [22]) | MIC (Aspergillus flavus [31])

From ChEMBL document CHEMBL1944580, “Synthesis of novel sulfonamide-1,2,4-triazoles, 1,3,4-thiadiazoles and 1,3,4-oxadiazoles, as potential antibacterial and antifungal agents. Biological evaluation and conformational analysis studies” (2012)
